In ChEMBL document CHEMBL5724801, “EUbOPEN Chemogenomics Library - Multiplex” (2024):
Values joined by “and” are separate entries in the source; they are usually repeats but may differ in a detail not shown here. Equal entries are not always repeated.

Tested on: U2OS
Assay: Multiplex assay against U2OS
Format: toxicity, cell-based
Conditions: human
Procedure, shortened: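 Hoechst33342, BioTracker Green Microtubule Cytoskeleton Dye, MitoTracker Red and Annexin V Alexa Fluor 680 were added to live cells at seeding, and imaging on a CQ1 microscope at 37°C and 5% CO2 followed compound addition. Gating by CellPathfinder machine learning separated cells into Hoechst high-intensity objects or normal cells, then normal cells into healthy, pyknosed or fragmented nuclei, then pyknosed cells into mitotic or apoptotic. Per cents of healthy-nucleus cells are reported for the tubulin, mitochondrial-mass and membrane-permeability phenotypes.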

[1] = 12 h, 1 µM, compound concentration 1 uM
[2] = 12 h, 10 µM, compound concentration 10 uM
[3] = 24 h, 1 µM, compound concentration 1 uM
[4] = 24 h, 10 µM, compound concentration 10 uM
[5] = 48 h, 1 µM, compound concentration 1 uM
[6] = 48 h, 10 µM, compound concentration 10 uM

O=C(NCCO)c1cccc(-c2cc(Nc3ccc(OC(F)(F)F)cc3)ncn2)c1
Population Apoptotic (%) [1]: 64% and 84%
Population Fragmented Nuclei (%) [1]: 13% and 15%
Population Healthy Nuclei (%) [1]: 72% and 73%
Population Hoechst High Intensity Objects (%) [1]: 1%
Population Membrane Permeable-Phenotype (%) [1]: 3% and 4%
Population Mitochondria Different-Phenotype (%) [1]: 3%
Population Mitotic Cells (%) [1]: 35% and 15%
Population Normal (%) [1]: 98%
Population Pyknosed Nuclei (%) [1]: 13% and 10%
Population Tubulin-Different-Phenotype (%) [1]: 1% and 4%
Total Cell Count [1]: 213 and 128
Population Apoptotic (%) [2]: 84% and 100%
Population Fragmented Nuclei (%) [2]: 21% and 20%
Population Healthy Nuclei (%) [2]: 66% and 68%
Population Hoechst High Intensity Objects (%) [2]: 4% and 2%
Population Membrane Permeable-Phenotype (%) [2]: 9%
Population Mitochondria Different-Phenotype (%) [2]: 7% and 15%
Population Mitotic Cells (%) [2]: 15% and 0%
Population Normal (%) [2]: 95% and 97%
Population Pyknosed Nuclei (%) [2]: 12%
Population Tubulin-Different-Phenotype (%) [2]: 6% and 3%
Population Apoptotic (%) [3]: 70% and 86%
Population Fragmented Nuclei (%) [3]: 16% and 20%
Population Healthy Nuclei (%) [3]: 73% and 69%
Population Hoechst High Intensity Objects (%) [3]: 1%
Population Membrane Permeable-Phenotype (%) [3]: 3% and 7%
Population Mitochondria Different-Phenotype (%) [3]: 3% and 5%
Population Mitotic Cells (%) [3]: 29% and 13%
Population Normal (%) [3]: 98%
Population Pyknosed Nuclei (%) [3]: 9%
Population Tubulin-Different-Phenotype (%) [3]: 2% and 4%
Total Cell Count [3]: 256 and 156
Population Apoptotic (%) [4]: 82% and 100%
Population Fragmented Nuclei (%) [4]: 22% and 15%
Population Healthy Nuclei (%) [4]: 64% and 78%
Population Hoechst High Intensity Objects (%) [4]: 4% and 1%
Population Membrane Permeable-Phenotype (%) [4]: 6% and 12%
Population Mitochondria Different-Phenotype (%) [4]: 3% and 13%
Population Mitotic Cells (%) [4]: 17% and 0%
Population Normal (%) [4]: 95% and 98%
Population Pyknosed Nuclei (%) [4]: 12% and 5%
Population Tubulin-Different-Phenotype (%) [4]: 1% and 4%
Population Apoptotic (%) [5]: 88% and 96%
Population Fragmented Nuclei (%) [5]: 15% and 20%
Population Healthy Nuclei (%) [5]: 75% and 65%
Population Hoechst High Intensity Objects (%) [5]: 2%
Population Membrane Permeable-Phenotype (%) [5]: 6% and 9%
Population Mitochondria Different-Phenotype (%) [5]: 3% and 4%
Population Mitotic Cells (%) [5]: 11% and 3%
Population Normal (%) [5]: 97%
Population Pyknosed Nuclei (%) [5]: 8% and 14%
Population Tubulin-Different-Phenotype (%) [5]: 4% and 6%
Total Cell Count [5]: 417 and 206
Population Apoptotic (%) [6]: 92% and 91%
Population Fragmented Nuclei (%) [6]: 18% and 26%
Population Healthy Nuclei (%) [6]: 72% and 64%
Population Hoechst High Intensity Objects (%) [6]: 3% and 2%
Population Membrane Permeable-Phenotype (%) [6]: 8% and 5%
Population Mitochondria Different-Phenotype (%) [6]: 3% and 7%
Population Mitotic Cells (%) [6]: 7% and 8%
Population Normal (%) [6]: 96% and 97%
Population Pyknosed Nuclei (%) [6]: 9% and 8%
Population Tubulin-Different-Phenotype (%) [6]: 6% and 1%

O=C1COc2nccc(-c3ccccc3F)c2CN1Cc1cc(C(F)(F)F)cc(C(F)(F)F)c1
Population Apoptotic (%) [1]: 52% and 77%
Population Fragmented Nuclei (%) [1]: 19% and 23%
Population Healthy Nuclei (%) [1]: 72% and 67%
Population Hoechst High Intensity Objects (%) [1]: 4% and 2%
Population Membrane Permeable-Phenotype (%) [1]: 6% and 15%
Population Mitochondria Different-Phenotype (%) [1]: 2% and 9%
Population Mitotic Cells (%) [1]: 47% and 22%
Population Normal (%) [1]: 95% and 97%
Population Pyknosed Nuclei (%) [1]: 8%
Population Tubulin-Different-Phenotype (%) [1]: 4% and 11%
Total Cell Count [1]: 252 and 108
Population Apoptotic (%) [2]: 70% and 100%
Population Fragmented Nuclei (%) [2]: 36% and 16%
Population Healthy Nuclei (%) [2]: 47% and 76%
Population Hoechst High Intensity Objects (%) [2]: 3% and 5%
Population Membrane Permeable-Phenotype (%) [2]: 25% and 17%
Population Mitochondria Different-Phenotype (%) [2]: 27% and 23%
Population Normal (%) [2]: 96% and 94%
Population Pyknosed Nuclei (%) [2]: 16% and 7%
Population Tubulin-Different-Phenotype (%) [2]: 25% and 13%
Total Cell Count [2]: 200 and 112
Population Apoptotic (%) [3]: 86% and 83%
Population Fragmented Nuclei (%) [3]: 17% and 18%
Population Healthy Nuclei (%) [3]: 74% and 76%
Population Hoechst High Intensity Objects (%) [3]: 3% and 4%
Population Membrane Permeable-Phenotype (%) [3]: 8% and 12%
Population Mitochondria Different-Phenotype (%) [3]: 3% and 7%
Population Mitotic Cells (%) [3]: 13% and 16%
Population Normal (%) [3]: 96% and 95%
Population Pyknosed Nuclei (%) [3]: 8% and 5%
Population Tubulin-Different-Phenotype (%) [3]: 3% and 5%
Total Cell Count [3]: 291 and 121
Population Apoptotic (%) [4]: 58% and 100%
Population Fragmented Nuclei (%) [4]: 36% and 21%
Population Healthy Nuclei (%) [4]: 43% and 70%
Population Hoechst High Intensity Objects (%) [4]: 5%
Population Membrane Permeable-Phenotype (%) [4]: 21% and 13%
Population Mitochondria Different-Phenotype (%) [4]: 22% and 19%
Population Normal (%) [4]: 94%
Population Pyknosed Nuclei (%) [4]: 19% and 8%
Population Tubulin-Different-Phenotype (%) [4]: 17% and 7%
Total Cell Count [4]: 210 and 126
Population Apoptotic (%) [5]: 84% and 76%
Population Fragmented Nuclei (%) [5]: 16% and 19%
Population Healthy Nuclei (%) [5]: 74% and 69%
Population Hoechst High Intensity Objects (%) [5]: 3%
Population Membrane Permeable-Phenotype (%) [5]: 5% and 8%
Population Mitochondria Different-Phenotype (%) [5]: 3% and 5%
Population Mitotic Cells (%) [5]: 15% and 23%
Population Normal (%) [5]: 96%
Population Pyknosed Nuclei (%) [5]: 9% and 10%
Population Tubulin-Different-Phenotype (%) [5]: 3%
Total Cell Count [5]: 425 and 166
Population Apoptotic (%) [6]: 61% and 85%
Population Fragmented Nuclei (%) [6]: 35% and 25%
Population Healthy Nuclei (%) [6]: 46% and 60%
Population Hoechst High Intensity Objects (%) [6]: 4%
Population Membrane Permeable-Phenotype (%) [6]: 20% and 12%
Population Mitochondria Different-Phenotype (%) [6]: 17% and 12%
Population Mitotic Cells (%) [6]: 38% and 14%
Population Normal (%) [6]: 95%
Population Pyknosed Nuclei (%) [6]: 17% and 14%
Population Tubulin-Different-Phenotype (%) [6]: 11% and 3%
Total Cell Count [6]: 236 and 151

CC[C@H]1OC(=O)[C@H](C)[C@@H](O[C@H]2C[C@@](C)(OC)[C@@H](O)[C@H](C)O2)[C@H](C)[C@@H](O[C@@H]2O[C@H](C)C[C@H](N(C)C)[C@H]2O)[C@@]2(C)CC(C)=C(O2)[C@H](C)[C@@H](O)[C@]1(C)O
Population Apoptotic (%) [1]: 50% and 84%
Population Fragmented Nuclei (%) [1]: 19% and 23%
Population Healthy Nuclei (%) [1]: 63% and 62%
Population Hoechst High Intensity Objects (%) [1]: 3% and 1%
Population Membrane Permeable-Phenotype (%) [1]: 33% and 21%
Population Mitochondria Different-Phenotype (%) [1]: 23% and 14%
Population Normal (%) [1]: 96% and 98%
Population Pyknosed Nuclei (%) [1]: 17% and 14%
Population Tubulin-Different-Phenotype (%) [1]: 25% and 14%
Total Cell Count [1]: 226 and 91
Population Apoptotic (%) [2]: 65% and 73%
Population Fragmented Nuclei (%) [2]: 34% and 21%
Population Healthy Nuclei (%) [2]: 40% and 47%
Population Hoechst High Intensity Objects (%) [2]: 7% and 4%
Population Membrane Permeable-Phenotype (%) [2]: 82% and 72%
Population Mitochondria Different-Phenotype (%) [2]: 63% and 81%
Population Mitotic Cells (%) [2]: 34% and 26%
Population Normal (%) [2]: 92% and 95%
Population Pyknosed Nuclei (%) [2]: 25% and 31%
Population Tubulin-Different-Phenotype (%) [2]: 89% and 96%
Total Cell Count [2]: 223 and 128
Population Apoptotic (%) [3]: 65% and 72%
Population Fragmented Nuclei (%) [3]: 20% and 19%
Population Healthy Nuclei (%) [3]: 63% and 64%
Population Hoechst High Intensity Objects (%) [3]: 4% and 5%
Population Membrane Permeable-Phenotype (%) [3]: 20% and 14%
Population Mitochondria Different-Phenotype (%) [3]: 15% and 14%
Population Mitotic Cells (%) [3]: 35% and 27%
Population Normal (%) [3]: 95% and 94%
Population Pyknosed Nuclei (%) [3]: 16%
Population Tubulin-Different-Phenotype (%) [3]: 17% and 10%
Total Cell Count [3]: 256 and 115
Population Apoptotic (%) [4]: 67% and 82%
Population Fragmented Nuclei (%) [4]: 33% and 24%
Population Healthy Nuclei (%) [4]: 36% and 45%
Population Hoechst High Intensity Objects (%) [4]: 5% and 4%
Population Membrane Permeable-Phenotype (%) [4]: 56% and 75%
Population Mitochondria Different-Phenotype (%) [4]: 65% and 86%
Population Mitotic Cells (%) [4]: 32% and 17%
Population Normal (%) [4]: 94% and 95%
Population Pyknosed Nuclei (%) [4]: 29% and 30%
Population Tubulin-Different-Phenotype (%) [4]: 76% and 88%
Total Cell Count [4]: 210 and 121
Population Apoptotic (%) [5]: 67% and 78%
Population Fragmented Nuclei (%) [5]: 19% and 32%
Population Healthy Nuclei (%) [5]: 54% and 58%
Population Hoechst High Intensity Objects (%) [5]: 9% and 2%
Population Membrane Permeable-Phenotype (%) [5]: 13% and 12%
Population Mitochondria Different-Phenotype (%) [5]: 8% and 12%
Population Mitotic Cells (%) [5]: 32% and 21%
Population Normal (%) [5]: 91% and 97%
Population Pyknosed Nuclei (%) [5]: 26% and 9%
Population Tubulin-Different-Phenotype (%) [5]: 11% and 7%
Total Cell Count [5]: 300 and 147
Population Apoptotic (%) [6]: 85% and 83%
Population Fragmented Nuclei (%) [6]: 37% and 20%
Population Healthy Nuclei (%) [6]: 31% and 42%
Population Hoechst High Intensity Objects (%) [6]: 7% and 9%
Population Membrane Permeable-Phenotype (%) [6]: 58% and 62%
Population Mitochondria Different-Phenotype (%) [6]: 55% and 81%
Population Mitotic Cells (%) [6]: 14% and 16%
Population Normal (%) [6]: 92% and 90%
Population Pyknosed Nuclei (%) [6]: 31% and 36%
Population Tubulin-Different-Phenotype (%) [6]: 63% and 88%
Total Cell Count [6]: 236 and 112
